Experimental findings from ChEMBL document CHEMBL1126681, “Novel acyclonucleotides: synthesis and antiviral activity of alkenylphosphonic acid derivatives of purines and a pyrimidine” (J Med Chem, 1993) are described below.

The structures appear in SMILES notation. In brackets after ≈: the same amount, converted by molar mass. Activity calls are given as the source filed them. The calls are words filed in the database; no cut-off is given here. A value given as a limit tells only on which side of the number the result lay.

Data set [1] has as its system Human alphaherpesvirus 1. Nature of the data set: Compound was evaluated for anti-herpesvirus activity against Herpes simplex virus-1 (SC16) strain. Format: functional, organism-based.
Data set [2] has as its system MRC5. Briefly: Compound was evaluated for the inhibition of cell replication of human fibroblast (MRC-5) cells. It counts as functional. The conditions noted are these: read-out: CD50 (the source's name). A digest of the protocol:
(§1)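 Cytotoxicity in uninfected cells, measured as inhibition of DNA synthesis by [3H]thymidine incorporation. CD50 is the concentration giving 50% inhibition of cell replication.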

The subject of data set [3] is Human alphaherpesvirus 2. Nature of the data set: Compound was evaluated for anti-herpesvirus activity against Herpes simplex virus-2 (MS) strain. Format: functional, organism-based. A digest of the protocol: (§2)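 Plaque-reduction assay in human fibroblast (MRC-5) cells infected with virus. IC50 is the compound concentration that halves the plaque count.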
In data set [4] the test system is Human alphaherpesvirus 3. Nature of the data set: Compound was evaluated for anti-herpesvirus activity against Varicella Zoster virus (Ellen) strain. It counts as functional, organism-based. The essentials: as §2
Data set [5] concerns Cytomegalovirus. Briefly: Compound was evaluated for anti-herpesvirus activity against Cytomegalovirus (AD169) strain plaques in infected human fibroblast (MRC-5) cells. Format: functional, organism-based. The note with it: Human betaherpesvirus 5, MRC5. A digest of the protocol:
as §2

Data set [6] is described as follows: Second dissociation constant was determined. Format: ADME.
The subject of data set [7] is Visna-maedi virus. Nature of the data set: Compound was evaluated for anti-retrovirus activity against Visna virus (K184) strain in infected sheep choroid plexus cells; Not active. Format: functional, organism-based.
The test system of data set [8] is MRC5. Briefly: Compound was evaluated for the inhibition of cell replication of human fibroblast (MRC-5) cells. Format: functional. The note with it: read-out: CD50 (the source's name). The essentials:
as §1

The subject of data set [9] is Human alphaherpesvirus 2. Briefly: Compound was evaluated for anti-herpesvirus activity against Herpes simplex virus-2 (MS) strain. Format: functional, organism-based. A digest of the protocol:
as §2

The subject of data set [10] is Human immunodeficiency virus 1. Nature of the data set: Compound was evaluated for anti-retrovirus activity against HIV-1 (D34) Diagen strain; Not active. Format: functional, organism-based.
Data set [11] has as its system Cytomegalovirus. Nature of the data set: Compound was evaluated for anti-herpesvirus activity against Cytomegalovirus (AD169) strain plaques in infected human fibroblast (MRC-5) cells. Format: functional, organism-based. The conditions noted are these: Human betaherpesvirus 5, MRC5. The essentials:
as §2

Data set [12] concerns Human alphaherpesvirus 1. Nature of the data set: Compound was evaluated for anti-herpesvirus activity against Herpes simplex virus-1 (SC16) strain. It counts as functional, organism-based.
Data set [13] deals with Human alphaherpesvirus 3. Briefly: Compound was evaluated for anti-herpesvirus activity against Varicella Zoster virus (Ellen) strain. Format: functional, organism-based. A digest of the protocol:
as §2

Data set [14] has as its system Human immunodeficiency virus 1. Nature of the data set: Compound was evaluated for anti-retrovirus activity against HIV-1 (D34) Diagen strain. Format: functional, organism-based.
Data set [15] is described as follows: Compound was evaluated for the inhibition of cell replication sheep choroid plexus (SCP) cells. The note with it: Ovis aries; read-out: CD50 (the source's name). Format: functional. A digest of the protocol:
as §1

Data set [16] concerns Visna-maedi virus. Briefly: Compound was evaluated for anti-retrovirus activity against Visna virus (K184) strain in infected sheep choroid plexus cells. It counts as functional. A digest of the protocol:
(§3)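 Infected sheep choroid plexus (SCP) cells. MIC is the lowest concentration that completely prevents virus cytopathic effect.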

Data set [17] has as its system Human alphaherpesvirus 1. Nature of the data set: Compound was evaluated for anti-herpesvirus activity against Herpes simplex virus-1 (SC16) strain; Not active. It counts as functional, organism-based.
Data set [18] is described as follows: Compound was evaluated for the inhibition of cell replication human peripheral blood lymphocytes (PBL's). It counts as functional. The note with it: read-out: CD50 (the source's name). The essentials:
as §1

The subject of data set [19] is Cytomegalovirus. Briefly: Compound was evaluated for anti-herpes virus activity against Cytomegalovirus (AD169) strain plaques in infected human fibroblast (MRC-5) cells; Not active. It counts as functional, organism-based. A digest of the protocol: as §2
Data set [20] has as its system Human alphaherpesvirus 2. Nature of the data set: Compound was evaluated for anti-herpesvirus activity against Herpes simplex virus-2 (MS) strain; Not active. Format: functional, organism-based. A digest of the protocol:
as §2

In data set [21] the test system is Human alphaherpesvirus 3. Nature of the data set: Compound was evaluated for anti-herpesvirus activity against Varicella Zoster virus (Ellen) strain; Not active. Format: functional, organism-based. The essentials:
as §2

Data set [22] in a line: Compound was evaluated for the inhibition of cell replication sheep choroid plexus (SCP) cells. It counts as functional. The conditions noted are these: Ovis aries; read-out: CD50 (the source's name). The essentials:
as §1

For data set [23], the system named is Visna-maedi virus. Briefly: Compound was evaluated for anti-retrovirus activity against Visna virus (K184) strain in infected sheep choroid plexus cells. It counts as functional. A digest of the protocol:
as §3

Data set [24] deals with PBL. Nature of the data set: Compound was evaluated for the inhibition of cell replication human peripheral blood lymphocytes (PBL's). It counts as functional. The note with it: read-out: CD50 (the source's name). The essentials:
as §1

Data set [25] relates to Cytomegalovirus. Briefly: Compound was evaluated for anti-herpesvirus activity against Cytomegalovirus (AD169) strain plaques in infected human fibroblast (MRC-5) cells; Not active. It counts as functional, organism-based. The essentials: as §2
Data set [26] is described as follows: Compound was evaluated for the inhibition of DNA synthesis in uninfected cells. Format: functional. The conditions noted are these: read-out: CD50 (the source's name). The essentials:
as §1

A word on the IC50: it is the midpoint of a concentration-inhibition curve. Consider `Nc1nc2c(ncn2COCCO)c(=O)[nH]1` [ACYCLOVIR], for which the IC50 in data set [1] came out at 3.9 µM; in [3], 4.3 µM; in [4], 21 µM; in [5] it was 93 µM. The CC50 in [2] worked out at 355 µM.
As usually defined, the pKa is the pH at which an ionisable group is half protonated. For `Nc1nc(O)c2ncn(OC(/C=C/P(=O)(O)O)CO)c2n1` (stereo not drawn), the pKa in data set [6] (read-out: pKa E2) came out at 6.6. Further, in [7], the MIC entry was “inactive”.
As for `Nc1ncnc2c1ncn2OC(/C=C/P(=O)(O)O)CO` (stereo not drawn), the MIC result in data set [7] was “inactive”.
Consider `Nc1nc(O)c2ncn(CC(/C=C/P(=O)(O)O)CO)c2n1` (stereo not drawn), for which the CC50 in data set [8] amounted to 20 µM. For the same compound, the IC50 in data set [9] was 66 µM; in [10], “Not Active”; in data set [11], less than 9 µM; in [12], 60 µM; in [13], 17 µM.
Consider `Nc1nc(O)c2ncn(OCC(/C=C/P(=O)(O)O)CO)c2n1` (stereo not drawn), for which the IC50 came to 8.9 µM in data set [14]; 177 µM in [9]; 44 µM in [11]; 295 µM in data set [12]; 15 µM in [13]. Also, in data set [8], the CC50 came out at 19 µM.
In the case of `Nc1nc(O)c2ncn(CC/C=C/P(=O)(O)O)c2n1`, the results for the CC50 in data set [8] and in data set [15] were 4.5 µM and 1.3 µM, respectively. Further, the IC50 in data set [9] is 90 µM; in data set [10] it was “Not Active”; in data set [11], 52 µM; in [17], “Not Active”; in data set [13], 190 µM. Moreover, the MIC in data set [16] worked out at 0.35 µM (≈ 0.0998 µg/mL).
Turning to `Nc1ccn(OC(/C=C/P(=O)(O)O)CO)c(=O)n1` (stereo not drawn), the MIC entry in [7] is “inactive”.
Regarding `Nc1nc(O)c2ncn(OCC/C=C/P(=O)(O)O)c2n1`, the IC50 in data set [14] was 0.1 µM; in [9], less than 10 µM; in [11] it was 0.53 µM; in data set [12], less than 10 µM; in data set [13], less than 10 µM. Besides, the CC50 in data set [8] is 0.1 µM; in [15], 0.13 µM; in data set [18], 0.23 µM. In addition, the MIC in data set [16] is less than 0.01 µM.
As to `Nc1nc(N)c2ncn(CC/C=C/P(=O)(O)O)c2n1`, the half-maximal inhibitory concentration (IC50) in [14] is 9.8 µM; in data set [19] it was “Not Active”; in [20], “Not Active”; in [21] it was “Not Active”; in data set [17], “Not Active”. Besides, the figures for the CC50 in data set [8] and in [15] were 222 µM and 95 µM, respectively. Further, in [16], the MIC was found to be 2.1 µM (≈ 0.597 µg/mL).
On to `Cc1cn([C@H]2C[C@H](N=[N+]=[N-])[C@@H](CO)O2)c(=O)[nH]c1=O` [ZIDOVUDINE], for which the CC50 is 72 µM in data set [2], greater than 370 µM in data set [22] and 13 µM in data set [24]. Further, the MIC in data set [23] came out at 5.6 µM (≈ 1.5 µg/mL).
On to `Nc1ncnc2c1ncn2OCCOCP(=O)(O)O`, for which the 50% inhibitory concentration (IC50) was 0.24 µM in data set [14]; 270 µM in data set [9]; “Not Active” in data set [25]; “Not Active” in data set [17]; 280 µM in [13]. Moreover, the CC50 in [8] and in data set [15] was 173 µM in each case. In addition, in data set [16], the MIC came out at 8 µM (≈ 2.31 µg/mL).
Take `Nc1nc(O)c2ncn(OCC/C=C\P(=O)(O)O)c2n1`: the CC50 in data set [8] was 26 µM; in data set [15], 11.7 µM. Besides, the IC50 result is “Not Active” in [20]; “Not Active” in data set [10]; “Not Active” in data set [21]; “Not Active” in data set [17]; 178 µM in data set [5]. This compound yielded an MIC in data set [16] of 0.1 µM (≈ 0.0301 µg/mL).
On to `Nc1nc2c(ncn2CCOCP(=O)(O)O)c(=O)[nH]1` [GS-438], for which the CC50 in data set [26] amounted to 8.6 µM. The pKa in [6] was 6.5.
On to `Nc1ncnc2c1ncn2CC/C=C\P(=O)(O)O`, for which the MIC result in data set [7] is “inactive”.
For `Nc1nc2c(ncn2CC/C=C\P(=O)(O)O)c(=O)[nH]1`, in [7], the MIC result was “inactive”.
On to `Nc1ncnc2c1ncn2OCC/C=C/P(=O)(O)O`, for which the IC50 in [14] was 10.2 µM; in [20], “Not Active”; in data set [25] it was “Not Active”; in [21] it was “Not Active”; in data set [17], “Not Active”. Further, the CC50 is 330 µM in data set [8] and 130 µM in data set [18]. Also, the MIC in data set [16] came out at 82 µM (≈ 23.4 µg/mL).
For `Nc1ncnc2c1ncn2CC/C=C/P(=O)(O)O`, the CC50 in data set [8] was determined as 260 µM; in data set [15] it was 137 µM. Further, the half-inhibitory concentration (IC50) result in data set [20], in data set [10], in [25], in [21] and in data set [17] was “Not Active” each time. This compound gave an MIC in [16] of 20 µM (≈ 5.38 µg/mL).
Regarding `Nc1ncnc2c1ncn2CC(/C=C/P(=O)(O)O)CO` (stereo not drawn), the CC50 in [8] worked out at 189 µM. For the same compound, the IC50 in data set [9] is 91 µM; in data set [10], “Not Active”; in data set [11], 35 µM; in data set [12], 137 µM; in [13], 16 µM.
Take `C=C(/C=C/P(=O)(O)O)Cn1cnc2c(O)nc(N)nc21`: the MIC result in data set [7] is “inactive”.
